Data published in publication PMC8482496 (ACS Omega, 2021).

Key:
HEK293 cells = experiment: MTT assay, cytotoxicity; assay type: cell-based, human; settings: at a concentration of 100 μM; 72 h
Method in brief: (§1)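 HEK293 cells kept in DMEM with 10% FBS plus penicillin/streptomycin, 37 °C, 5% CO2. Seeded at 2 × 10^5 cells/mL and grown 24 h, then exposed 72 h to test compound in DMSO (final DMSO below 0.5%) at various concentrations. MTT (5 mg/mL solution) added for 4 h; formazan dissolved in DMSO, A540 read; viability expressed as percent of untreated control cells.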

S. aureus ThrRS = biological target: T1, S. aureus ThrRS (Staphylococcus aureus, UniProt Q2FXP7); experiment: In vitro aminoacylation assay; assay type: biochemical; settings: read-out: inhibition of S. aureus ThrRS
T1 sequence (Q2FXP7 1-645): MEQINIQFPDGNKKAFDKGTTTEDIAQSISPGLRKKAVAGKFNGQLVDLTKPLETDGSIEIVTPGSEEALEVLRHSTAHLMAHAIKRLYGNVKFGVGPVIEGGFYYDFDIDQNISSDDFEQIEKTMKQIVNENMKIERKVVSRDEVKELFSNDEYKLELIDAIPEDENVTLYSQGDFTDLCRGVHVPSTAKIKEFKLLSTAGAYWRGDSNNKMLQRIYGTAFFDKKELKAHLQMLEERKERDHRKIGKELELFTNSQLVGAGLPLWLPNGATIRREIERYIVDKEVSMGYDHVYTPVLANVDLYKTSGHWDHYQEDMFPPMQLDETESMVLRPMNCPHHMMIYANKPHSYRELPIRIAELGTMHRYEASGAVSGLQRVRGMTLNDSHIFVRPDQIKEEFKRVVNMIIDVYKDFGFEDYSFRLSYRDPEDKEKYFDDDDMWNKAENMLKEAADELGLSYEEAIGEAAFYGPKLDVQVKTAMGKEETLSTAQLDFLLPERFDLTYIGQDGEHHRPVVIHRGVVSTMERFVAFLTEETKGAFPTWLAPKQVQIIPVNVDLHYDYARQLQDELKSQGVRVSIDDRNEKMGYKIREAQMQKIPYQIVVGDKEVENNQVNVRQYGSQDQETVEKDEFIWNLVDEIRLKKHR
Method in brief: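 S. aureus ThrRS expressed in E. coli BL21(DE3)pLysS (0.25 mM IPTG, 3 h, 37 °C), purified on DEAE then heparin columns. Started with 10 mM ATP; 10 min, 37 °C; TCA-precipitated on filters, scintillation-counted; at least duplicates.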

MTT assay, cytotoxicity = assay type: cell-based, human; settings: human, HEK293 cells
Method in brief: as §1

Row | SMILES | cytotoxicity toward HEK293 (HEK293 cells) | inhibition at 100 µM (S. aureus ThrRS) | decrease of the growth of HEK293 cells (HEK293 cells) | EC50 at 72 h (MTT assay, cytotoxicity)
1 | COc1ccc(C(=O)CSc2nc3ccc([N+](=O)[O-])cc3s2)cc1 [compound 1, 1-(4-methoxy-phenyl)-2-(6-nitro-benzothiazol-2-ylsulfanyl)-ethanone] | not cytotoxic | 88.5% | – | –
2 | Cc1ccc([N+](=O)[O-])cc1NC(=O)COc1ccccc1C(C)(C)C [compound 2, 2-(2-tert-butyl-phenoxy)-N-(2-methyl-5-nitro-phenyl)-acetamide] | not cytotoxic | 85.6% | – | –
3 | CCOC(=O)c1c(-c2ccc(Cl)cc2)csc1NC(=O)CN1CC(C)OC(C)C1 (stereo not drawn) [compound 8, 4-(4-chloro-phenyl)-2-[2-(2,6-dimethyl-morpholin-4-yl)-acetylamino]-thiophene-3-carboxylic acid ethyl ester] | not cytotoxic | 78.3% | – | –
4 | Cc1cc(I)ccc1N1C(=O)CC(Sc2ncccc2C(=O)O)C1=O (stereo not drawn) [compound 11, 2-[1-(4-iodo-2-methyl-phenyl)-2,5-dioxo-pyrrolidin-3-ylsulfanyl]-nicotinic acid] | – | 78.6% | 30% | > 100 µM
